# Source: PubChem
# An excerpt weighted towards active compounds, which were near 2.1% of everything screened.
# ARNT-TACC3 inh: ARNT/TACC3 interaction disruption | Q9Y6A5 | 390,000 compounds, 0.66% hits | AlphaScreen His-ARNT PAS-B/GST-TACC3 binding, luminescence; TACC3 fragment carries E629A point mutation | inhibition, % at 9.99 µM;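 active means mean inhibition of replicates at least 50% and at least half of replicates each reaching 50%; inconclusive means half or more replicates reach 50% but mean below 50%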;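 further: 0% = complete ARNT plus TACC3 wells and 100% = ARNT alone without TACC3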
# ERp5 block: ERp5 (human) disulfide isomerase inhibition. Q15084. ERp5 insulin aggregation, absorbance 650 nm, 90 min. inhibition, % at 9.99 µM. 350,000 compounds, 0.05% hits. AID 651711;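 active means mean replicate inhibition above about 25%, with every replicate also reaching it, limit read from the data, passing the limit was not always enough; inconclusive means only one of those two criteria met; inactive means neither criterion met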
# FGF22 binding: binders of recombinant human FGF22 by thermal shift; SYPRO orange fluorescence; percent of sucrose octasulfate shift, DMSO zero; 340,000 compounds, 1.5% hits; activity (Tm shift, normalised), % at 9.99 µM; Q9HCT0;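 active means mean Tm shift, scaled 0 neutral to 100 positive control, at about 1.3% or above, every replicate too, limit read from the data; inconclusive means no clear call, values can overlap the other calls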
# Target sequence (Q9HCT0 whole entry, looked up): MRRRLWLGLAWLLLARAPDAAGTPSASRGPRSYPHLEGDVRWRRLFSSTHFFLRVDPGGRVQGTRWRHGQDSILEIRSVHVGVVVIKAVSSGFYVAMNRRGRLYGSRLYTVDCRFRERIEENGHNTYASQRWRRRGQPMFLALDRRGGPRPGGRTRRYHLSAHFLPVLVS
# PDI turbidity: inhibitors of human protein disulfide isomerase; 350,000 compounds, 0.052% hits; P07237; PDI insulin aggregation turbidity, A650, 90 min; inhibition, % at 10 µM;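 active means mean inhibition across replicates of 30% or more, whatever share of single replicates reach that level; inconclusive means mean inhibition below 30% while every single replicate reaches 30%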
# Target sequence (P07237 whole entry, looked up): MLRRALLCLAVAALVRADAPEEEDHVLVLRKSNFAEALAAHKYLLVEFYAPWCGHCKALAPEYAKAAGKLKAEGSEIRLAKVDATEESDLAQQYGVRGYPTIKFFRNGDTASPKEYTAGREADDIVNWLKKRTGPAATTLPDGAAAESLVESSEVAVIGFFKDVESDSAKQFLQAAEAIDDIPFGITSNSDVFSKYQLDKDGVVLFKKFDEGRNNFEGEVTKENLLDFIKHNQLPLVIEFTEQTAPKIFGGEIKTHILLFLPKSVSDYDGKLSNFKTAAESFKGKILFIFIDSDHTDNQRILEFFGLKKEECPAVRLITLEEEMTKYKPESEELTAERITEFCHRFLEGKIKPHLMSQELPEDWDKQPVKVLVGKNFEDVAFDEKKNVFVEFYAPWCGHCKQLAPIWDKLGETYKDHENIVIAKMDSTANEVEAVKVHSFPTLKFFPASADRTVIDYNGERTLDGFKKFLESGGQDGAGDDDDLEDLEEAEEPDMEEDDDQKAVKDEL
# FN deposit inh: fibronectin deposition inhibition; AH1F fibroblasts, Alexa488-fibronectin deposition fluorescence, overnight; inhibition, % at 12.6 µM; 350,000 compounds, 0.086% hits;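 active means mean inhibition across replicates of 30% or more, regardless of how many single replicates reach that level; inconclusive means mean under 30% yet at least half of replicates reach 30%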;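 further: positive control wells lacked labelled fibronectin entirely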
#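 Material – AH1F fibroblast monolayer, labelled fibronectin deposition · Reagent – labelled fibronectin 24 nM · Timing – 1 h adhesion, overnight exposure · Measured by – fluorescence at 485 nm excitation, 525 nm emission · Read-out – inhibition of fibronectin deposition signal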
# MLL AF4-AF9 inh: MLL-AF4/AF9 protein interaction inhibition. 350,000 compounds, 0.47% hits. AlphaScreen, biotin-AF4 peptide binding to FLAG-AF9. inhibition, % at 10 µM;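 active means every replicate reaching a set inhibition limit, whatever the replicate mean, cut at about 25% in these data; inconclusive means mean inhibition reaches that limit but some replicates miss it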;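 further: 0% = plate neutral control median and 100% = total signal loss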
# Numbers without * were called inactive; ? = inconclusive; · = no result given; ! = not confirmed by another sample.
SMILES,ARNT-TACC3 inh,ERp5 block,FGF22 binding,PDI turbidity,FN deposit inh,MLL AF4-AF9 inh
CCCC(=O)NC(c1cccc([N+](=O)[O-])c1)c1ccc2cccnc2c1O (stereo not given),·,5.2,0.1,4.2,16.6,34.0*
CN1CCN(C(=O)C[C@H]2CC[C@@H]3[C@@H](COc4ccc(NC(=O)C5CCCC5)cc4C(=O)N3C)O2)CC1,·,3.4,·,·,-5.6,47.0*
O=[N+]([O-])c1cccc(COc2cccc(CN3CCCCC3)c2)c1,4.1,-4.8,43.5*,-3.9,4.7,0.0
c1ccc2c3c([nH]c2c1)C(C1CCCCC1)N(Cc1ncc[nH]1)CC3 (stereo not given),·,·,·,25.9,4.2,·
CC(C)NC(=O)Nc1ccc2c(c1)C(=O)N([C@H](C)CO)C[C@H](C)[C@@H](CN(C)C(=O)CCCN(C)C)OCCCC[C@H](C)O2,-0.6,-3.4,-0.5,·,-13.3,-0.7
COc1ccc([C@@H]2[C@@H](C)N(c3ccccc3)c3ccccc3C(=O)N2Cc2ccccc2)cc1,·,0.5,43.5*,6.2,-14.0,1.0
O=S(=O)(NC1CCCCC1Oc1ccccc1)c1ccc(Cl)cc1 (stereo not given),-0.9,-3.6,44.2*,-9.2,-1.9,-2.5
O=C1c2cccc3c(N4CCCCC4)ccc(c23)C(=O)N1CCO,-22.9,·,·,14.3,-3.4,·
CC(=O)Nc1cc(-c2cccc(C(=O)NCCN(C)C)c2)cn2c(-c3cccc(C(F)(F)F)c3)cnc12,·,-2.4,-0.2,4.8,9.8,25.8*
CCN(CC)c1ccc(/C=N/NC(=O)c2c(Cl)cnn2C)c(O)c1,66.3*,·,·,2.1,4.2,·
CN1CCc2cccc3c2[C@H]1Cc1ccc(O)c(O)c1-3,-4.1,-1.2,-0.5,2.4,-7.8,29.3*!
O=C(O)C1C2CCC1C(O)C2 (stereo not given),·,6.1,43.3*,4.5,5.6,-4.1
Cc1ccc(S(=O)(=O)NCCCCCC(=O)Nc2c(C)n(C)n(-c3ccccc3)c2=O)cc1,0.1,4.4,43.2*,0.0,4.8,-13.6
CCc1nc2sccc2c(=O)[nH]1,-0.3,-4.9,43.6*,2.3,4.7,-6.8
CC1CCCC(NC(=O)COC(=O)[C@@H](NC(=O)c2ccco2)C(C)C)C1C (stereo not given in full),-5.6,-10.5,44.5*,-15.7,3.6,-2.7
Cc1cccc(NC(=O)c2ccc(S(=O)(=O)N3CCC(C)CC3)cc2)n1,·,0.8,0.2,3.6,-3.8,-5.6
COc1ccccc1CC(=O)NC(=O)c1ccccc1O,-6.2,2.9,0.1,-0.9,-0.8,2.3
C[C@H](CO)N1C[C@H](C)[C@H](CN(C)C(=O)Cc2ccccn2)Oc2cc(-c3cccc(C(=O)N(C)C)c3)ccc2S1(=O)=O,-2.5,-1.7,0.0,·,-0.9,1.7
COc1ccc(/C=C(\C#N)C(=O)OCC(=O)NC2CC2)cc1,20.6,4.2,43.8*,-5.3,1.1,-1.5
CCCNC(=O)Nc1ccc2c(c1)C(=O)N(C)C[C@H](OC)[C@H](C)CN(Cc1ccc(-c3ccccn3)cc1)[C@@H](C)CO2,·,·,·,·,-12.6,·
Cc1c(Cl)c(=O)n2c(=O)c(Cl)c(C)n12,·,-2.1,43.7*,0.2,11.1,-2.0
C/C(=N/NC(=O)c1ccc(C(C)(C)C)cc1)c1ccccn1,65.3*,4.1,·,-3.3,19.3,15.4
O=C(C1CC1)N1CC(=O)N2[C@@H](CO)[C@@H](c3ccc(C#CC4CCCC4)cc3)[C@@H]2C1,·,2.4,·,·,-3.0,0.2
COc1cccc(NC(=O)C2CCC(CNS(=O)(=O)c3cccc4cccnc34)CC2)c1 (stereo not given),-4.9,0.5,0.0,-1.6,-2.1,-2.6
O=C(C[C@H]1C[C@@H]2c3cc(NC(=O)C4CCOCC4)ccc3O[C@@H]2[C@H](CO)O1)NCc1ccc2c(c1)OCO2,-2.8,-1.4,-0.1,·,·,-0.4
SMILES,ARNT-TACC3 inh,ERp5 block,FGF22 binding,PDI turbidity,FN deposit inh,MLL AF4-AF9 inh
CCOC(=O)c1ccc(CC2SC(N)=NC2=O)cc1 (stereo not given),-3.5,2.0,-0.1,2.0,3.5,-1.2
CCOC(=O)[C@@H]1[C@H]2COc3ccccc3[C@@H]2N2C(=O)N(c3ccc(C)cc3)C(=O)[C@@]12C,-4.5,2.8,0.2,-3.0,4.5,·
CCNC(=O)Nc1ccc2c(c1)C(=O)N(C)[C@H]1CC[C@H](CC(=O)NCC3CC3)O[C@H]1CO2,0.6,·,-0.3,·,-1.2,·
Nc1nc(SCc2ccc(Br)cc2)[nH]c(=O)c1-c1ccccc1,-1.2,-6.5,43.1*,3.1,·,-0.5
O=C(O)CCNC(=O)c1ccc(Br)o1,-4.8,·,·,-4.4,·,·
O=C(C[C@H]1CC[C@H](NC(=O)C2CCC2)[C@@H](CO)O1)NC1CCC1,18.9,2.8,-0.3,·,·,-3.8
O=C(O)CC(NC(=O)C12CC3CC(CC(C3)C1)C2)c1ccc2c(c1)OCO2 (stereo not given),-4.5,0.9,43.1*,-4.5,-7.1,-1.6
Cc1ccc(S(=O)(=O)N2C[C@]3(O)C[C@@H]4C(=O)N(c5ccccc5)C(=O)[C@@H]4C[C@]3(OC(=O)Nc3cccs3)C2)cc1,·,10.1,43.4*,3.3,4.8,1.3
CC(C)CC#Cc1ccc([C@H]2[C@@H](CO)N3C(=O)CN(C(=O)NC4CCCC4)C[C@@H]23)cc1,·,21.7,·,·,2.7,3.4
O=C(NCCO)C(=O)c1c(-c2ccc(Cl)cc2)cc2ccccn12,·,-3.1,43.8*,14.7,2.5,-1.3
CCOc1ccccc1N1CC(C(=O)Nc2c(C)n(C)n(-c3ccccc3)c2=O)CC1=O (stereo not given),-8.2,-12.1,43.3*,7.5,6.3,-1.5
CC(Oc1ccccc1)C(=O)Nc1nc(-c2ccncc2)cs1 (stereo not given),·,6.5,0.0,6.9,15.4,-0.5
CO[C@H]1CN(C)C(=O)c2ccc(NC(C)=O)cc2OC[C@H](C)N(Cc2ccccc2F)C[C@@H]1C,·,-4.0,0.2,·,11.8,3.5
CCOc1ccccc1NC(=O)NCc1cccnc1,0.8,-5.7,42.9*,1.5,-0.2,0.2
Cc1ccc(-c2nc(Nc3cccc(O)c3)c3ccccc3n2)cc1,-12.2,8.0,0.0,-7.4,-15.7,-4.4
NNC(=O)c1cncn1-c1ccc(F)cc1,2.8,7.9,43.6*,-0.8,4.0,-0.9
CC1CCc2c(C(=O)NCc3cccnc3)csc2C1 (stereo not given),18.1,2.8,43.2*,-6.2,-6.1,-0.7
O=C(c1ccc(F)cc1)N1CC(=O)N2[C@H](CO)[C@@H](c3ccc(C#CC4CC4)cc3)[C@H]2C1,·,0.4,·,·,-9.1,1.8
N#C[C@H]1[C@H](c2ccc(C#Cc3ccccc3F)cc2)[C@H](CO)N1C(=O)C1CCCC1,·,-1.7,·,·,25.6,-3.5
CC(=O)Nc1ccc2c(c1)C(=O)N(C)C[C@@H](C)[C@@H](CN(C)C(=O)OC(C)(C)C)O2,·,·,·,·,-5.3,·
COc1cccc2c1NC(C(=O)O)C1CC=CC21 (stereo not given),-11.6,·,·,-5.4,·,·
CO[C@H]1CN(C)C(=O)c2ccc(NC(=O)Nc3ccccc3)cc2OC[C@@H](C)N(C(=O)CC2CC2)C[C@H]1C,-3.2,-0.7,-0.2,·,-1.9,2.5
